# According to PubChem BioAssay:
# The list shows a part of the results. Calls of active or inactive are those of the source.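 Rule for the calls, unless noted: active = mean activation over triplicate wells above the hit cutoff derived from the earlier primary screen (cut at about 11% in these data); inactive = the rest.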
# Test system: DAF-12 nuclear receptor (Heterodera glycines), GAL4-LBD fusion
# Test: hgDAF-12 GAL4 fusion reporter activation, retest – cell-based, luminescence, HEK293, GAL4-LBD fusion, confirmation (AID 743050);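 note: 0% = DMSO low control and 100% = 2 mM sodium butyrate high control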
# Conditions: HEK293 GAL4-hgDAF12 luciferase reporter, agonist mode; at 6.8 µM; hits give high values; percent of butyrate response
row,SMILES,activation
1,Cc1ccc(C(=O)NNc2ncnc3ccccc23)cc1,9.47% (inactive)
2,O=C(NN=Cc1ccc2c(c1)CCC2)c1ccccc1O,10.4% (inactive)
3,S=C(c1ccc(-c2ccccc2)o1)N1CCCCC1,16.1% (active)
4,COc1ccc(C(=O)O/N=C(\N)c2ccccn2)cc1[N+](=O)[O-],15% (active)
5,Fc1ccccc1-c1cc2cc3c(cc2cn1)OCO3,18.4% (active)
6,CN(C)S(=O)(=O)c1ccc2oc(SCC(=O)Nc3ccccc3F)nc2c1,15.5% (active)
7,N/C(=N\OC(=O)CCC1CCCCC1)c1ccccn1,12.3% (active)
8,O=C(Nc1ncccc1O)c1ccc(S(=O)(=O)N2CCCC2)cc1,14.2% (active)
9,Oc1cccc2cc(-c3ccncc3)cnc12,5.92% (inactive)
10,CC(C)(C)c1csc(NC2=NS(=O)(=O)c3ccccc32)n1,15.4% (active)
11,O=C(Nc1ccc2ccccc2c1[N+](=O)[O-])c1ccccc1,17.7% (active)
12,CCCNC(=O)c1c(Cl)cnn1-c1ccc(C)cc1,9.95% (inactive)
13,Cc1cc(O)c(NC(=O)c2ccc(C)c([N+](=O)[O-])c2)cc1C,10% (inactive)
14,COc1ccc(NC(=O)c2ccc(OC)cc2)cc1,15.9% (active)
15,COc1ccc(-c2cn3ccsc3n2)cc1,16.3% (active)
16,Cc1cnc(NC(=O)c2ccccn2)s1,15.6% (active)
17,COc1ccc(CNC(=O)COc2ccccc2C(=O)c2cnn(-c3ccccc3)c2)cc1OC,10.3% (inactive)
18,O=C(Nn1c(SCc2ccc([N+](=O)[O-])cc2)nc2ccccc2c1=O)c1ccc(F)cc1,11% (active)
19,COc1cccc(/C=C/C(=O)Nc2ccc3c(c2)OCCO3)c1,12.4% (active)
20,Brc1ccc(C2CC(c3ccccc3)=Nc3ccccc3N2)cc1 (stereo not given),17.4% (active)

row,SMILES,activation
1,O=C(NC1CCC1)c1ccc(C#CC2CC2)cn1,13.4% (active)
2,O=C(NCCc1ccc(F)cc1)c1ccc2nccnc2c1,17% (active)
3,CC(C)C(=O)Nc1cccc(C(=O)Nc2ccc3c(c2)OCO3)c1,14.1% (active)
4,CSc1ccc(/C=N/NC(=O)c2cccc(Cl)c2)cc1,14.8% (active)
5,CC(C)(C)c1ccc(/C=C/C(=O)Nc2ncccn2)cc1,14.8% (active)
6,COc1ccc(NC(=O)Nc2ccc3nsnc3c2)cc1,13.8% (active)
7,CC1CCCN(c2ccc(C(=O)NCCc3ccccc3)cn2)C1 (stereo not given),14.6% (active)
8,Cc1ccsc1C(=O)N/N=C/c1ccc([N+](=O)[O-])cc1,15.8% (active)
9,O=C(CCSc1ccccc1)N1CCN(c2ccccc2F)CC1,14.2% (active)
10,O=C(Nc1ccccc1)c1ccc2c(c1)OCCCO2,19.7% (active)
11,CNS(=O)(=O)c1ccc(NC(=O)Nc2ccc3c(c2)OCO3)cc1,13.2% (active)
12,CC(=O)c1cc(C#N)c(SCC(=O)C(C)(C)C)nc1C,14.8% (active)
13,CC(C)c1cc(C(N)=O)c(NC(=O)c2cccc(COc3ccc(Br)cc3)c2)s1,14% (active)
14,CC(C)n1c(=O)[nH]c2cc(C(=O)Nc3ccccc3)ccc21,5.08% (inactive)
15,O=C(NC1CCCC1)c1cc(-c2ccccc2)on1,37.1% (active)
16,Cc1ccn(-c2cccc(-n3ccc(C)n3)n2)n1,15.2% (active)
17,Cc1cccc(N(CC(=O)Nc2ccc(-c3nc4ccc(C)cc4s3)cc2)S(C)(=O)=O)c1,19.8% (active)
18,O=[N+]([O-])c1cc(S(=O)(=O)N2CCCC2)ccc1NN=C1CCCC1,-0.65% (inactive)
19,CCOc1ccc(OCc2cccc(C(=O)N(CC)CC)c2)cc1,19.5% (active)
20,O=C(NCCCN1CCOCC1)c1cc(-c2ccccc2F)no1,11.6% (active)

# Molecular target: Oxysterols receptor LXR-beta (Homo sapiens) (UniProt P55055)
# Test: nonspecific reporter activation via LXR – cell-based, luminescence, HEK293, H. glycines campaign, counter-screen for hgDAF-12 agonist project, confirmation (AID 743051;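 active = mean activation of the triplicate above a set limit carried over from the primary screen, none filed active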)
# Conditions: HEK293 Gal4-LXR luciferase reporter, 24 h; at 6.8 µM; hits give high values
# Procedure, shortened: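 System: HEK293 cells with Gal4-LXR and tk-luc reporter. Compound dosing: single nominal test compound dose of 6.8 µM. Timing: 3 h cell plating, then 24 h compound exposure at 37 °C. Detection: One-Glo luminescence after 15 min. Read-out basis: percent activation relative to median DMSO and positive-control wells. Benchmarks: DMSO low control, 0.68% final.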
# Chain of Oxysterols receptor LXR-beta (Homo sapiens) (P55055 whole entry, looked up): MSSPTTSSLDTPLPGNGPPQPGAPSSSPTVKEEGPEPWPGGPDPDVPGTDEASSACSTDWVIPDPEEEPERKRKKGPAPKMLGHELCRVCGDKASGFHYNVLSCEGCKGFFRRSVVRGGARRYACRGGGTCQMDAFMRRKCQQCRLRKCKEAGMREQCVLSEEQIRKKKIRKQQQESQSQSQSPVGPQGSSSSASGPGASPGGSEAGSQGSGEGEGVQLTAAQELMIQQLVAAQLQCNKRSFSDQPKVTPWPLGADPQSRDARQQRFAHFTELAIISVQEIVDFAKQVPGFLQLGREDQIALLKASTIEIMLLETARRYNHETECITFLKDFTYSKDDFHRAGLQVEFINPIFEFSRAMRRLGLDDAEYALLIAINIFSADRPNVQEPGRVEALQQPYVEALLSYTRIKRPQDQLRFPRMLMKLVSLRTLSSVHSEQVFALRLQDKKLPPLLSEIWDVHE
row,SMILES,activation
1,Cc1ccc(C(=O)NNc2ncnc3ccccc23)cc1,0.43% (inactive)
2,O=C(NN=Cc1ccc2c(c1)CCC2)c1ccccc1O,0.3% (inactive)
3,S=C(c1ccc(-c2ccccc2)o1)N1CCCCC1,0.73% (inactive)
4,COc1ccc(C(=O)O/N=C(\N)c2ccccn2)cc1[N+](=O)[O-],0.59% (inactive)
5,Fc1ccccc1-c1cc2cc3c(cc2cn1)OCO3,0.79% (inactive)
6,CN(C)S(=O)(=O)c1ccc2oc(SCC(=O)Nc3ccccc3F)nc2c1,0.66% (inactive)
7,N/C(=N\OC(=O)CCC1CCCCC1)c1ccccn1,0.49% (inactive)
8,O=C(Nc1ncccc1O)c1ccc(S(=O)(=O)N2CCCC2)cc1,0.03% (inactive)
9,Oc1cccc2cc(-c3ccncc3)cnc12,0.18% (inactive)
10,CC(C)(C)c1csc(NC2=NS(=O)(=O)c3ccccc32)n1,0.75% (inactive)
11,O=C(Nc1ccc2ccccc2c1[N+](=O)[O-])c1ccccc1,0.89% (inactive)
12,CCCNC(=O)c1c(Cl)cnn1-c1ccc(C)cc1,0.55% (inactive)
13,Cc1cc(O)c(NC(=O)c2ccc(C)c([N+](=O)[O-])c2)cc1C,0.55% (inactive)
14,COc1ccc(NC(=O)c2ccc(OC)cc2)cc1,0.75% (inactive)
15,COc1ccc(-c2cn3ccsc3n2)cc1,0.84% (inactive)
16,Cc1cnc(NC(=O)c2ccccn2)s1,0.63% (inactive)
17,COc1ccc(CNC(=O)COc2ccccc2C(=O)c2cnn(-c3ccccc3)c2)cc1OC,0.65% (inactive)
18,O=C(Nn1c(SCc2ccc([N+](=O)[O-])cc2)nc2ccccc2c1=O)c1ccc(F)cc1,0.57% (inactive)
19,COc1cccc(/C=C/C(=O)Nc2ccc3c(c2)OCCO3)c1,0.69% (inactive)
20,Brc1ccc(C2CC(c3ccccc3)=Nc3ccccc3N2)cc1 (stereo not given),0.65% (inactive)

row,SMILES,activation
1,O=C(NC1CCC1)c1ccc(C#CC2CC2)cn1,0.57% (inactive)
2,O=C(NCCc1ccc(F)cc1)c1ccc2nccnc2c1,0.74% (inactive)
3,CC(C)C(=O)Nc1cccc(C(=O)Nc2ccc3c(c2)OCO3)c1,0.72% (inactive)
4,CSc1ccc(/C=N/NC(=O)c2cccc(Cl)c2)cc1,0.56% (inactive)
5,CC(C)(C)c1ccc(/C=C/C(=O)Nc2ncccn2)cc1,0.79% (inactive)
6,COc1ccc(NC(=O)Nc2ccc3nsnc3c2)cc1,0.54% (inactive)
7,CC1CCCN(c2ccc(C(=O)NCCc3ccccc3)cn2)C1 (stereo not given),0.64% (inactive)
8,Cc1ccsc1C(=O)N/N=C/c1ccc([N+](=O)[O-])cc1,0.59% (inactive)
9,O=C(CCSc1ccccc1)N1CCN(c2ccccc2F)CC1,0.48% (inactive)
10,O=C(Nc1ccccc1)c1ccc2c(c1)OCCCO2,1.02% (inactive)
11,CNS(=O)(=O)c1ccc(NC(=O)Nc2ccc3c(c2)OCO3)cc1,0.5% (inactive)
12,CC(=O)c1cc(C#N)c(SCC(=O)C(C)(C)C)nc1C,0.48% (inactive)
13,CC(C)c1cc(C(N)=O)c(NC(=O)c2cccc(COc3ccc(Br)cc3)c2)s1,0.51% (inactive)
14,CC(C)n1c(=O)[nH]c2cc(C(=O)Nc3ccccc3)ccc21,0.17% (inactive)
15,O=C(NC1CCCC1)c1cc(-c2ccccc2)on1,0.75% (inactive)
16,Cc1ccn(-c2cccc(-n3ccc(C)n3)n2)n1,0.61% (inactive)
17,Cc1cccc(N(CC(=O)Nc2ccc(-c3nc4ccc(C)cc4s3)cc2)S(C)(=O)=O)c1,0.65% (inactive)
18,O=[N+]([O-])c1cc(S(=O)(=O)N2CCCC2)ccc1NN=C1CCCC1,-0.04% (inactive)
19,CCOc1ccc(OCc2cccc(C(=O)N(CC)CC)c2)cc1,0.78% (inactive)
20,O=C(NCCCN1CCOCC1)c1cc(-c2ccccc2F)no1,0.17% (inactive)
